This is an account of results in publication PMC12024519 (Science Advances, 2025).

In one assay the test system is H3K27me3. The assay is described as follows: immunoblot of H3K27me3. The assay is classed as cell-based. (In general: In western blotting, separated proteins are transferred to a membrane and probed.)
The subject of the next assay is SMARCA2/4. Kind of assay: immunoblot of SMARCA2/4 depletion. The assay is classed as cell-based. Particulars: 0.1 μM, 16 hours, MDA-MB-231. The method, boiled down:
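Cells grown at 37°C, 5% CO2 with 10% FBS: MDA-MB-231 and MCF-7 in DMEM, BT-549 and T-47D in RPMI 1640. After washing in ice-cold PBS, cells were lysed in Triton (pH 7.4) or EBC (pH 7.5) buffer with protease and phosphatase inhibitors. Equal protein was resolved by SDS-PAGE, transferred to PVDF and probed with primary antibodies at 1:1000–1:10,000 in TBST/5% milk.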

Assay [1] has as its system BRD9 interaction with AKT1. Kind of assay: co-immunoprecipitation of BRD9 and AKT1 in MDA-MB-231 cells. The assay is classed as cell-based. Particulars: 0.1 μM, 16 hours. The method, boiled down: (§1)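 Cells grown in DMEM with 10% FBS, penicillin/streptomycin, at 37°C and 5% CO2; HEK293T transfected with Lipofectamine/Plus. Cells rinsed in ice-cold PBS and lysed in Triton buffer (40 mM Hepes pH 7.4, 150 mM NaCl, 1% Triton X-100) or EBC buffer (50 mM Tris pH 7.5, 0.5% NP-40) with protease/phosphatase inhibitors. 1000–3000 μg lysate incubated with agarose-conjugated antibody 3–4 h at 4°C; beads washed five times in NETN; SDS-PAGE immunoblot.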

In assay [2] the test system is AKT. The assay is described as follows: immunoblot of AKT phosphorylation in HEK293T cells. As to conditions: 0.1 μM, 0-6 h. The assay is classed as cell-based, Human.
For the next assay, the system named is BRD9-BD. The assay is described as follows: in vitro biotin-peptide pull-down with GST-BRD9-BD. The assay is classed as binding. As to conditions: immunoblot; for relative affinity of BRD9-BD for R391me2s vs H4R3me2s: biotin-labeled peptides, pull-down with GST-BRD9-BD.
Assay [3] concerns MDA-MB-231 cells. Kind of assay: RT-qPCR of select common genes in MDA-MB-231 cells. The assay is classed as cell-based. Particulars: n = 3 biological replicates. A general note: In qPCR the cycle at which signal appears reflects the starting amount.
The subject of assay [4] is MDA-MB-231 cells. The assay is described as follows: RNA-seq of treated MDA-MB-231 cells. The assay is classed as cell-based, human. Particulars: for shared down-regulated genes (I-BRD9 and ipatasertib) / shared up-regulated genes (I-BRD9 and ipatasertib): 5 μM I-BRD9 or 1 μM ipatasertib, Q value < 0.05; for hallmark gene sets significantly enriched among the 186 shared genes: MSigDB, genes shared by I-BRD9 and ipatasertib; for common down-regulated genes significantly marked by H3K27me3: of 116 genes common to I-BRD9 and ipatasertib, epidecodeR.

In assay [5] the test system is BRD9 and AKT1 interaction. The assay is described as follows: co-immunoprecipitation of Myc-BRD9 and HA-AKT1 in HEK293T cells. As to conditions: 5 μM, 24 hours. The assay is classed as cell-based, Human.
In assay [6] the test system is AKT. Kind of assay: immunoblot of AKT activation. Particulars: 5 μM I-BRD9, MDA-MB-231, indicated times. The assay is classed as cell-based. The method, boiled down: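 MDA-MB-231 cells kept in DMEM with 10% FBS, penicillin/streptomycin, 37°C, 5% CO2. After treatment, cells washed with ice-cold PBS and lysed in Triton or EBC buffer containing protease/phosphatase inhibitors. Protein quantified by Bio-Rad assay; equal lysate amounts run on SDS-PAGE and transferred to PVDF. Blots probed with pT308-AKT, pS473-AKT, pan-AKT, pGSK-3β and GSK-3β antibodies diluted 1:1000–1:10,000 in TBST/5% milk.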

Another assay relates to AKT1 PH and KD domains. The assay is described as follows: interaction of AKT1 PH and KD domains in HEK293T cells. The assay is classed as cell-based, Human. Particulars: 5 μM I-BRD9, 16 h.
The next assay deals with EZH2. Kind of assay: AKT-mediated phosphorylation of EZH2, phospho-AKT substrate antibody. The assay is classed as cell-based, Human. Particulars: 5 μM I-BRD9, 16 h, HEK293T transfected with HA-EZH2. In outline: as §1
For the next assay, the system named is BRD9-3Mut. Kind of assay: biotin-peptide pull-down with Myc-BRD9-3Mut. The assay is classed as binding. As to conditions: Myc-BRD9-3Mut from HEK293T WCL; immunoblot.
Another assay deals with Tudor domain of SMN. The assay is described as follows: biotin-peptide pull-down with GST-SMN-Tudor. The assay is classed as binding. Particulars: compared to BRD9-BD, immunoblot.
The next assay has as its system Tudor domain of SND1. The assay is described as follows: biotin-peptide pull-down with GST-SND1-Tudor. The assay is classed as binding. As to conditions: compared to BRD9-BD, immunoblot.

For `Cc1ncsc1-c1ccc([C@H](C)NC(=O)[C@@H]2C[C@@H](O)CN2C(=O)[C@@H](NC(=O)CN2CCN(c3cc(-c4ccccc4O)nnc3N)CC2)C(C)(C)C)cc1` [AU-15330], in the assay on H3K27me3 (0.1 μM, 0-6 h, HEK293T), the “H3K27me3, AU-15330” value was “minor effects”. Further, the “depletion of SMARCA2/4” value in the assay with SMARCA2/4 is recorded as “depletion of SMARCA2/4”. The “effect on BRD9 interaction with AKT1” value in [1] is given as “minimal effects on BRD9 interaction with AKT1”. Also, in the assay on AKT [2], the “AKT phosphorylation, AU-15330” value is “minor effects”.

Consider “H4R3me2s: Biotin-H4R3me2s peptide, ANASPEC AS-65424”, for which the “relative affinity of BRD9-BD for R391me2s vs H4R3me2s” value in the assay with BRD9-BD is recorded as “greater affinity for R391me2s than H4R3me2s”.

On to `Nc1cc(C(F)(F)F)c(-c2cc(N3CCOCC3)nc(N3CCOCC3)n2)cn1` [BKM120], for which the “H3K27me3 level, BKM120” value in the assay with H3K27me3 (0, 1, 5 μM, 16 h, MDA-MB-231) is reported as “elevated”.

On to `CC(C)NC[C@@H](C(=O)N1CCN(c2ncnc3c2[C@H](C)C[C@H]3O)CC1)c1ccc(Cl)cc1` [ipatasertib], for which the “H3K27me3 level, ipatasertib” value in the assay with H3K27me3 (0, 1, 5 μM, 16 h, MDA-MB-231) is given as “elevated”. For the same compound, the “mRNA of shared genes in hallmark pathways, ipatasertib” value with MDA-MB-231 cells [3] (1 μM ipatasertib, 16 hours) is recorded as “transcriptionally repressed”. In addition, in the assay with MDA-MB-231 cells [4] (1 μM ipatasertib, 16 hours), the “share of AKT-down-regulated genes that are common with I-BRD9” value was 59% and the “share of AKT-up-regulated genes that are common with I-BRD9” value was 32%. For the same compound, in the assay with MDA-MB-231 cells [4] (16 hours), the “shared down-regulated genes (I-BRD9 and ipatasertib)” value was 116 genes; the “shared up-regulated genes (I-BRD9 and ipatasertib)” value is listed as 70 genes. In the assay with MDA-MB-231 cells [4], the “hallmark gene sets significantly enriched among the 186 shared genes” value is on record as “Nine” and the “common down-regulated genes significantly marked by H3K27me3” value is “Seventy-five”.

Regarding `CCn1cc(-c2cccc(C(F)(F)F)c2)c2sc(C(=N)NC3CCS(=O)(=O)CC3)cc2c1=O` [I-BRD9], in the assay on H3K27me3 (5 μM I-BRD9, 16 h, AKT1-depleted MDA-MB-231), the “H3K27me3, I-BRD9 combined with AKT1 depletion” value is “did not further induce H3K27me3”. In addition, the “H3K27me3 induction by I-BRD9 upon overexpression of myr-AKT1” value in the assay with H3K27me3 (5 μM I-BRD9, 16 h, MDA-MB-231 stably expressing Myr-AKT1 (fig. S6J)) is reported as “largely suppressed H3K27me3 induction”. The “H3K27me3 signal, I-BRD9” value with H3K27me3 (MDA-MB-231 (Fig. 5D) and MDA-MB-436 (0, 1, 5 μM, fig. S6C), 16 h) is recorded as “markedly enhanced H3K27me3 signal”. In the assay on MDA-MB-231 cells [3] (5 μM I-BRD9, 16 hours), the “mRNA of shared genes in hallmark pathways, I-BRD9” value is “transcriptionally repressed”. For the same compound, in assay [5], the “effect on BRD9 and AKT1 interaction in cells” value is “markedly impaired BRD9 and AKT1 interaction in cells”. Also, the “effect on AKT1-R391me2s peptide binding of BRD9-BD in vitro” value with BRD9-BD (5 μM I-BRD9, pull-down) is “blocked the AKT1-R391me2s peptide binding of BRD9-BD in vitro”. For the same compound, the “AKT activation, I-BRD9” value with AKT [6] was “diminished AKT activation in a time-dependent manner”. The “interaction between PH and KD domains, I-BRD9” value in the assay with AKT1 PH and KD domains is “enhance the interaction between the PH and KD domains”. Also, in the assay on EZH2, the “AKT-mediated phosphorylation of EZH2” value is recorded as “largely blocked AKT-mediated phosphorylation of EZH2”. Besides, in the assay on MDA-MB-231 cells [4] (16 hours), the “shared down-regulated genes (I-BRD9 and ipatasertib)” value came out at 116 genes; the “shared up-regulated genes (I-BRD9 and ipatasertib)” value was 70 genes. For the same compound, in the assay with MDA-MB-231 cells [4], the “hallmark gene sets significantly enriched among the 186 shared genes” value is “Nine” and the “common down-regulated genes significantly marked by H3K27me3” value is recorded as “Seventy-five”.

As for “Biotin-Ahx-GLLKKDPKQ(Rme2s)LGGGSEDA [R391me2s]”, the “binding of BRD9-3Mut to AKT1-R391me2s peptide” value in the assay with BRD9-3Mut was “incapable of binding”. Further, in the assay on Tudor domain of SMN, the “binding of Tudor domain of SMN to R391me2s” value is “much weaker or no binding”. Besides, the “binding of Tudor domain of SND1 to R391me2s” value in the assay with Tudor domain of SND1 is “much weaker or no binding”. Also, in the assay on BRD9-BD, the “relative affinity of BRD9-BD for R391me2s vs H4R3me2s” value is given as “greater affinity for R391me2s than H4R3me2s”.

Take `CC[C@H](C)n1cc(C)c2c(C(=O)NCc3c(C)cc(C)[nH]c3=O)cc(-c3ccc(N4CCNCC4)nc3)cc21` [GSK126]: the “effect on H3K27me3 elevation caused by loss of BRD9” value in the assay with H3K27me3 (5 μM GSK126, 16 h, MDA-MB-231, sgBRD9) is “completely blocked”. In addition, in the assay with H3K27me3 (GSK126 with I-BRD9, 16 h, MDA-MB-231 (fig. S6D)), the “effect on I-BRD9-enhanced H3K27me3” value was “suppressed”. Besides, in the assay on MDA-MB-231 cells [3] (5 μM GSK126, 48 hours), the “transcription of common genes of BRD9 and AKT” value is “increased the transcription of common genes of BRD9 and AKT”.

Regarding `O=c1cc(N2CCOCC2)oc2c(-c3ccccc3)cccc12` [LY294002], the “H3K27me3 level, LY294002” value in the assay on H3K27me3 (0, 10, 20 μM, 16 h, MDA-MB-231) was “elevated”.
